Laboratory results as given in paper PMC6471013 (Chemistry (Weinheim an Der Bergstrasse, Germany), 2018).
Where two headings read alike, the source gives them in different places.

What was measured:
[1] = target: Recombinant human integrin αvβ3 receptor (Homo sapiens, UniProt P05106+P06756); format: binding; details: competition with biotinylated vitronectin for the isolated αvβ3 receptor
How it was run: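 Test compound competes with biotinylated vitronectin for binding to the αvβ3 receptor. IC50 is the concentration giving 50 % inhibition of vitronectin binding, estimated by curve fitting. Values are mean ± SD of duplicate determinations.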

[2] = system: αvβ3‐expressing human renal cell carcinoma 786‐O cells; assay: Cell antiproliferative assay, 96 h, with or without elastase; format: cell-based; details: 786-0, 96 h
How it was run: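 786‐O renal carcinoma cells (αvβ3-positive) exposed to test compound for 96 h, with or without 50 nm elastase from human leukocytes. IC50 taken as the concentration giving 50 % inhibition of cell viability. Samples run in triplicate.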

Sequence of Recombinant human integrin αvβ3 receptor (P06756 31-992 limits assumed): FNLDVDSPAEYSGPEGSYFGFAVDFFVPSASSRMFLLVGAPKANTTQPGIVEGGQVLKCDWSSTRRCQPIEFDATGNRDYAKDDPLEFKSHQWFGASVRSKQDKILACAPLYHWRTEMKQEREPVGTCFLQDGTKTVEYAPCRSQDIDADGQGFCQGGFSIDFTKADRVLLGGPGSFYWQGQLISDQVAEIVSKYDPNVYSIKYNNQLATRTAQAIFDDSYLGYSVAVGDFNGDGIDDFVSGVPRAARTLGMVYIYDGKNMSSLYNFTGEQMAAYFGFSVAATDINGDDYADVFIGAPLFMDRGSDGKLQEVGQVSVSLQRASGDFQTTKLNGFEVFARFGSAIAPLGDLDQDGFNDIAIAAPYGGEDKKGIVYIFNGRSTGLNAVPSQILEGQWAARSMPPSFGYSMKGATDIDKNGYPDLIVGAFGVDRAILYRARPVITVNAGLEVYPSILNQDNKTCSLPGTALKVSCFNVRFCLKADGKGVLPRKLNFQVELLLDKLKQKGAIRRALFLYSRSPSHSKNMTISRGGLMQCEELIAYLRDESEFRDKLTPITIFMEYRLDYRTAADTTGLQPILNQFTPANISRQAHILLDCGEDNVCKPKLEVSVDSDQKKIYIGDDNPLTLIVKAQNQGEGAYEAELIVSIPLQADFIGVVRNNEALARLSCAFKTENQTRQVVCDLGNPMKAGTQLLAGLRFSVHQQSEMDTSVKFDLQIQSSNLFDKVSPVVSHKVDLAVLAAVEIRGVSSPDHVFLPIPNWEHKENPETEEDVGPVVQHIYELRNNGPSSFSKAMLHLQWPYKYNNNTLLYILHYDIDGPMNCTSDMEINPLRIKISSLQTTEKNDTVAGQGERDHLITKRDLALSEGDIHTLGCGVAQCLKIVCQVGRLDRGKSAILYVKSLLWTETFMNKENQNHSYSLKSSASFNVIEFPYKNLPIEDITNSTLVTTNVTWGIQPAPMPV
Sequence of Recombinant human integrin αvβ3 receptor (P05106 27-718 limits assumed): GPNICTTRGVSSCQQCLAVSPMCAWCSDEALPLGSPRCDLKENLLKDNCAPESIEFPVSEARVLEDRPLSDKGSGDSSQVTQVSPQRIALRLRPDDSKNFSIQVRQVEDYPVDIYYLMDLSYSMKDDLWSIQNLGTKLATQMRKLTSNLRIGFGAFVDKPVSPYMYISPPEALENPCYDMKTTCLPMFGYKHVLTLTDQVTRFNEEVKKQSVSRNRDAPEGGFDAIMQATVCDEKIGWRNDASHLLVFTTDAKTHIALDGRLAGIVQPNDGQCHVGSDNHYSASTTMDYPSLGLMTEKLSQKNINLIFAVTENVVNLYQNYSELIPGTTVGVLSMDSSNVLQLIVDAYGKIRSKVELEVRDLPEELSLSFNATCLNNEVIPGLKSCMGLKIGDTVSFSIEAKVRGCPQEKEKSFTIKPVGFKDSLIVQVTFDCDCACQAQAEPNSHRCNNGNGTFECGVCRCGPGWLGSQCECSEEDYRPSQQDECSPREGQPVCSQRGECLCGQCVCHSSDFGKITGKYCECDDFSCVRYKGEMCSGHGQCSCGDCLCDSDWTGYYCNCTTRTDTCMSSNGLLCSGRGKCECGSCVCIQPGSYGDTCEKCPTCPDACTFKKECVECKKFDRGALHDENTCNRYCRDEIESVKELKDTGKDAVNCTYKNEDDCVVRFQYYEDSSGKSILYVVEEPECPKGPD

SMILES	αvβ3 integrin binding IC50, in words [1]	IC50 ([2]; read-out: IC50, added elastase NO) [nM]	IC50 ([2]; read-out: IC50, added elastase YES) [nM]
CN1C(=CC=CC=CC2=[N+](CCCCCC(=O)NCc3ccc(CN4C(=O)[C@@H]5CC(=O)N[C@@H](CCCNC(=N)N)C(=O)NCC(=O)N[C@@H](CC(=O)O)C(=O)NC[C@@H]4C(=O)N5)cc3)c3ccc(S(=O)(=O)[O-])cc3C2(C)C)C(C)(C)c2cc(S(=O)(=O)O)ccc21 [compound 2, cyclo(DKP‐RGD)‐sCy5]	low‐nanomolar	–	–
N=C(N)NCCC[C@@H]1NC(=O)C[C@@H]2NC(=O)[C@@H](CNC(=O)[C@H](CC(=O)O)NC(=O)CCNC1=O)N(Cc1ccccc1)C2=O [compound 3, cyclo(DKP‐RβAD)]	micromolar	–	–
CC(=O)O[C@H]1C(=O)[C@@]2(C)[C@H]([C@H](OC(=O)c3ccccc3)[C@]3(O)C[C@H](OC(=O)[C@H](O)[C@@H](NC(=O)c4ccccc4)c4ccccc4)C(C)=C1C3(C)C)[C@]1(OC(C)=O)CO[C@@H]1C[C@@H]2O [compound 12, Paclitaxel]	–	35.8 ± 16.7	29.5 ± 7.6
